Results pooled from the literature.
Protocols differ between the studies behind these lines.
Target: Cholinesterase (BCHE, Equus caballus, UniProt P81908)
Effect on: enzyme activity
Action: inhibitor

Structure (SMILES)	assay	IC50
CC(=O)N1CCN(c2nccc(NCCc3ccccc3)n2)CC1	–	> 100 µM
CCOc1ccc(C=NNC(=S)NCC(=O)c2ccc(-c3ccccc3)cc2)cc1	Ellman	501 µM
C#CCNc1nc(NCCCCC2CCN(Cc3ccccc3)CC2)c(C#N)cc1C#N	Ellman	0.511 µM
CC=C1[C@H]2C=C(C)C[C@]1(N)c1ccc(OC)nc1C2	Ellman	904 µM
CCOc1ccc(C=NNC(=S)NCC(=O)c2cccc(C)c2)cc1	Ellman	300 µM
O=C(NCCCNc1c2c(nc3ccccc13)CCCC2)c1ccccc1O	Ellman	0.129 µM
CC(C)(C)OC(=O)N1CCN(c2nccc(NCc3ccccc3)n2)CC1	–	> 100 µM
CC=C1[C@H]2C=C(C)C[C@]1(N)c1cc(C)c(=O)[nH]c1C2	Ellman	486 µM
C#CCN(C)c1nc(NCCCCC2CCN(Cc3ccccc3)CC2)c(C#N)c(-c2ccccc2)c1C#N	Ellman	0.22 µM
CC=C1[C@H]2C=C(C)C[C@]1(N)c1cc(CC)c(=O)[nH]c1C2	Ellman	60.4 µM
CCOc1ccc(C=NNC(=S)NCC(=O)c2ccc(Cl)cc2Cl)cc1	Ellman	331 µM
